# Experimental data of several laboratories.
# Target: Phosphatidylinositol 4,5-bisphosphate 3-kinase catalytic subunit gamma isoform (PIK3CG, Homo sapiens, UniProt P48736)
Structure (SMILES),effect on,mode,method,tested at,measurement,value
N#Cc1ccc(NC(=O)Nc2ccccc2)cc1,cell-free assay,,competition with immobilised ligand,25 µM,remaining binding,77%
CC#CC(=O)N1CCC[C@H]1c1nc(-c2ccc(C(=O)Nc3ccccn3)cc2)c2c(N)nccn12,enzyme activity,inhibitor,,1 µM,inhibition,0%
COc1ccc2oc(-c3ccc4nc(N)oc4c3)c/c(=N\c3ccccc3NC(=O)CCN)c2c1,enzyme activity,inhibitor,,1 µM,remaining activity,98%
CCCCC(=O)Nc1ccc(-c2ccc3ncn(CCC)c(=O)c3c2)cn1,binding,,competition with immobilised ligand,0.5 µM,remaining binding,100%
COc1ccc2[nH]c3c4[nH]c5ccc(OC)cc5c4c4c(c3c2c1)C(=O)NC4=O,binding,,,1 µM,remaining binding,87%
CO[C@@H]1[C@H](N(C)C(=O)c2ccccc2)C[C@H]2O[C@]1(C)n1c3ccccc3c3c4c(c5c6ccccc6n2c5c31)C(=O)NC4,enzyme activity,inhibitor,,1 µM,inhibition,34%
C#Cc1cnc(Nc2ccnc(CO)c2)nc1Nc1ccccc1S(C)(=O)=NC#N (stereo not shown),cell-free assay,,,1 µM,remaining signal,15%
C[C@H]1CC[C@H](n2c3cnccc3c3cnc(Nc4ccc5c(n4)CCN(C(=O)CO)C5)nc32)CC1,cell-free assay,,,1 µM,remaining signal,47%
Cc1nc(NC(=O)N2CCC[C@H]2C(N)=O)sc1-c1ccnc(C(C)(C)C(F)(F)F)c1,enzyme activity,inhibitor,ADP detection,10 µM,inhibition,73.3%
C1=C/COCc2cc(ccc2OCCN2CCCC2)Nc2nccc(n2)-c2cccc(c2)COC/1,binding,,,0.1 µM,remaining binding,4.3%
